Measurements reported in ChEMBL document CHEMBL5325390, “1,2,4-Triazole-3-thione analogues with an arylakyl group at position 4 as metallo-β-lactamase inhibitors” (Bioorg Med Chem, 2022).
The source made the active and inactive calls. The calls are words filed in the database; no cut-off is given here.

Legend:
[1] = Binding affinity to IMP1 (unknown origin) expressed in Escherichia coli BL21(DE3) assessed as inhibition constant by measuring rate of substrate hydrolysis by UV-Vis spectrophotometric analysis; details: read-out: Ki
In short: (§1)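 Purified MBL (1–70 nM) with 150 µM imipenem or meropenem as reporter substrate, 50 mM HEPES pH 7.5, 30 °C. Hydrolysis followed by absorbance at 300 nm without and with inhibitor (0.5 µM–1 mM). Ki from the slope of v0/vi vs [I] under a competitive model, or from Dixon plots varying inhibitor and substrate. […] Triplicate, mean ± SD.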

[2] = target: T1, Angiotensin-converting enzyme (Oryctolagus cuniculus) (UniProt P12822); experiment: Inhibition of rabbit lung angiotensin-converting enzyme at 100 uM using Abz-Gly-Phe-(NO2)-Pro as substrate by fluorescence based microplate reader analysis relative to control; format: tissue-based
T1 sequence (whole entry): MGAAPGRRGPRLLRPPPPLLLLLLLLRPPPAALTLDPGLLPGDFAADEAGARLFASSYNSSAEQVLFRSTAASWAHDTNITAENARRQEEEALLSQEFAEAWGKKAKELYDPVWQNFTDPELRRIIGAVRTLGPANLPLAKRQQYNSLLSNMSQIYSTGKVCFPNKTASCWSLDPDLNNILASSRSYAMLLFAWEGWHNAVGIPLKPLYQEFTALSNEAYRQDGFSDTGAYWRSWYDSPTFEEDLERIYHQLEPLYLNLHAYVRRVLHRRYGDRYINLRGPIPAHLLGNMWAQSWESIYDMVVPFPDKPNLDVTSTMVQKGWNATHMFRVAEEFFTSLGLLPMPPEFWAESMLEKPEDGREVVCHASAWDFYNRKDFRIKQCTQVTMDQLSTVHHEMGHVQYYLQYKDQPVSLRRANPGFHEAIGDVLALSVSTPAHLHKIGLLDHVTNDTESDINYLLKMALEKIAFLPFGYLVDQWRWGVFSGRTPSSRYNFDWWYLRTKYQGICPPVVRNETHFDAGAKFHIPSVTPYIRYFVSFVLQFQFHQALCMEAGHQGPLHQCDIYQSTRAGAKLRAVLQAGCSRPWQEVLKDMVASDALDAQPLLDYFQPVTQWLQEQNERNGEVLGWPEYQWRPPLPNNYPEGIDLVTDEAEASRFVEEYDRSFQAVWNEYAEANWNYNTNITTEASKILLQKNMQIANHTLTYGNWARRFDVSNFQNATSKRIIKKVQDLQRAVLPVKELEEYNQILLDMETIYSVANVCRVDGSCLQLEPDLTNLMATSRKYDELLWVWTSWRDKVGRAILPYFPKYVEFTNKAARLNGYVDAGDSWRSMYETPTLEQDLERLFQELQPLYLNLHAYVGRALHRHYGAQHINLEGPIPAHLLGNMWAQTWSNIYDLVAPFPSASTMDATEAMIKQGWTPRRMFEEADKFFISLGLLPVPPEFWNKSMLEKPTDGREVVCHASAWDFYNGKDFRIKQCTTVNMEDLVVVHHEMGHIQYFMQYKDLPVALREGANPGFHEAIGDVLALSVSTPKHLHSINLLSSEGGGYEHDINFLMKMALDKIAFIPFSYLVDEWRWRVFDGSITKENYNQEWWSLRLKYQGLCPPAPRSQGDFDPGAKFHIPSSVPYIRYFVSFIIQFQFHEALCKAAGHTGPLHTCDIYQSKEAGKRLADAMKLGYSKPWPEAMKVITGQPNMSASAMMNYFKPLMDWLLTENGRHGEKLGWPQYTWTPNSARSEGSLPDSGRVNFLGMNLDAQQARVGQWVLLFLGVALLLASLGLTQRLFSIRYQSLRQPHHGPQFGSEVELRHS
In short: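 Rabbit lung ACE, 1.5 mU per well, in 150 mM Tris, 750 mM NaCl, pH 8.3, with Abz-Gly-Phe(NO2)-Pro substrate. Blank-corrected fluorescence of released Abz-Gly-OH (ex 316, em 413 nm) followed up to 90 min. Test compounds at 100 µM; captopril control at 100 nM. Inhibition % = 100 − (vi/v0 × 100).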

[3] = target: Metallo-beta-lactamase type 2 (Bacteria) (UniProt C7C422); experiment: Inhibition of NDM1 (unknown origin) expressed in Escherichia coli BL21(DE3) assessed as substrate hydrolysis at 100 uM by UV-Vis spectrophotometric analysis relative to control
Sequence of Metallo-beta-lactamase type 2 (Bacteria) (C7C422 whole entry): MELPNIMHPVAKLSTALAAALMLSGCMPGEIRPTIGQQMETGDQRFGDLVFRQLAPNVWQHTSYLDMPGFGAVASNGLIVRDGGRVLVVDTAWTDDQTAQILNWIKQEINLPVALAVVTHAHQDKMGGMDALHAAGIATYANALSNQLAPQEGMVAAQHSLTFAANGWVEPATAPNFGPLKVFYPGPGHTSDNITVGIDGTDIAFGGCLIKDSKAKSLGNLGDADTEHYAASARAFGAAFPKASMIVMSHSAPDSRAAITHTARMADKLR
In short: (§2)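 Single-point screen at 100 or 200 µM inhibitor against purified MBL (1–70 nM) with 150 µM imipenem or meropenem reporter substrate, 50 mM HEPES pH 7.5, 30 °C. Initial hydrolysis rate read by absorbance at 300 nm and compared with the uninhibited reaction. Triplicate.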

[4] = Binding affinity to VIM-4 (unknown origin) expressed in Escherichia coli BL21(DE3) assessed as inhibition constant by measuring rate of substrate hydrolysis by UV-Vis spectrophotometric analysis; in short: as §1
Klebsiella pneumoniae [5] = experiment: Antimicrobial synergistic activity against blaVIM-4-producing multidrug-resistant Klebsiella pneumoniae VA416/02 clinical isolate assessed as meropenem MIC at 32 ug/ml by CLSI based broth microdilution method (reference value: 16 ug/ml); format: functional; details: dose 32 µg/ml
Beta-lactamase VIM-1 = Beta-lactamase VIM-1 (Bacteria, UniProt Q8GDC1); experiment: Binding affinity to VIM-1 (unknown origin) expressed in Escherichia coli BL21(DE3) assessed as inhibition constant by measuring rate of substrate hydrolysis by UV-Vis spectrophotometric analysis; in short: as §1
Klebsiella pneumoniae [6] = experiment: Antimicrobial synergistic activity against blaVIM-1-producing multidrug-resistant Klebsiella pneumoniae 7023 clinical isolate assessed as meropenem MIC at 32 ug/ml by CLSI based broth microdilution method (reference value: 16 ug/ml); format: functional; details: dose 32 µg/ml
Escherichia coli = experiment: Synergistic antimicrobial activity against blaNDM-1-producing multidrug-resistant Escherichia coli SI-004M clinical isolate assessed as meropenem MIC at 32 ug/ml by CLSI based microdilution method (reference value: 64 ug/ml); format: functional; details: dose 32 µg/ml
[7] = target: Metallo-beta-lactamase type 2 (Bacteria, UniProt C7C422); experiment: Binding affinity to NDM1 (unknown origin) expressed in Escherichia coli BL21(DE3) assessed as inhibition constant by measuring rate of substrate hydrolysis by UV-Vis spectrophotometric analysis; details: read-out: Ki; in short: as §1
Sequence of Metallo-beta-lactamase type 2 (C7C422 whole entry): as above

Klebsiella pneumoniae [8] = experiment: Synergistic antimicrobial activity against blaVIM-4-producing multidrug-resistant Klebsiella pneumoniae VA416/02 clinical isolate assessed as fractional inhibitory concentration index in presence of meropenem by checkerboard assay; format: functional
[9] = Binding affinity to VIM-2 (unknown origin) expressed in Escherichia coli BL21(DE3) assessed as inhibition constant by measuring rate of substrate hydrolysis by UV-Vis spectrophotometric analysis; in short: as §1
[10] = target: Beta-lactamase VIM-1 (Bacteria) (UniProt Q8GDC1); experiment: Inhibition of VIM-1 (unknown origin) expressed in Escherichia coli BL21(DE3) assessed as substrate hydrolysis at 100 uM by UV-Vis spectrophotometric analysis relative to control; in short: as §2
[11] = test system: metallo-β-lactamase VIM-4 (Pseudomonas aeruginosa); experiment: Inhibition of VIM-4 (unknown origin) expressed in Escherichia coli BL21(DE3) assessed as substrate hydrolysis at 200 uM by UV-Vis spectrophotometric analysis relative to control
[12] = target: Metallo-beta-lactamase type 2 (Bacteria) (UniProt C7C422); experiment: Inhibition of NDM1 (unknown origin) expressed in Escherichia coli BL21(DE3) assessed as substrate hydrolysis at 200 uM by UV-Vis spectrophotometric analysis relative to control; in short: as §2
[13] = test system: metallo-β-lactamase IMP-1 (Pseudomonas aeruginosa); experiment: Inhibition of IMP1 (unknown origin) expressed in Escherichia coli BL21(DE3) assessed as substrate hydrolysis at 100 uM by UV-Vis spectrophotometric analysis relative to control
[14] = test system: metallo-β-lactamase VIM-2 (Pseudomonas aeruginosa); experiment: Inhibition of VIM-2 (unknown origin) expressed in Escherichia coli BL21(DE3) assessed as substrate hydrolysis at 200 uM by UV-Vis spectrophotometric analysis relative to control
[15] = target: Beta-lactamase VIM-1 (Bacteria) (UniProt Q8GDC1); experiment: Inhibition of VIM-1 (unknown origin) expressed in Escherichia coli BL21(DE3) assessed as substrate hydrolysis at 200 uM by UV-Vis spectrophotometric analysis relative to control; in short: as §2
[16] = test system: metallo-β-lactamase VIM-2 (Pseudomonas aeruginosa); experiment: Inhibition of VIM-2 (unknown origin) expressed in Escherichia coli BL21(DE3) assessed as substrate hydrolysis at 100 uM by UV-Vis spectrophotometric analysis relative to control
[17] = test system: metallo-β-lactamase VIM-4 (Pseudomonas aeruginosa); experiment: Inhibition of VIM-4 (unknown origin) expressed in Escherichia coli BL21(DE3) assessed as substrate hydrolysis at 100 uM by UV-Vis spectrophotometric analysis relative to control
[18] = target: T2, Angiotensin-converting enzyme (Oryctolagus cuniculus, UniProt P12822); experiment: Binding affinity to rabbit lung angiotensin-converting enzyme assessed as inhibition constant
T2 sequence (P12822 whole entry): T1 sequence (whole entry)

[19] = test system: metallo-β-lactamase L1 (Stenotrophomonas maltophilia); experiment: Inhibition of L1 (unknown origin) expressed in Escherichia coli BL21(DE3) assessed as substrate hydrolysis at 100 uM by UV-Vis spectrophotometric analysis relative to control
[20] = test system: metallo-β-lactamase IMP-1 (Pseudomonas aeruginosa); experiment: Inhibition of IMP1 (unknown origin) expressed in Escherichia coli BL21(DE3) assessed as substrate hydrolysis at 200 uM by UV-Vis spectrophotometric analysis relative to control
[21] = target: T1, Angiotensin-converting enzyme (Oryctolagus cuniculus); details: Lung, dose 100.0 nM

Compound | Ki [1] [nM] | inhibition [2] | inhibition [3] [%] | Ki [4] [nM] | MIC (Klebsiella pneumoniae [5]) [µg/mL] | Ki (Beta-lactamase VIM-1) [nM] | MIC (Klebsiella pneumoniae [6]) [µg/mL] | MIC (Escherichia coli) [µg/mL] | Ki [9] [nM] | inhibition [10] [%] | inhibition [11] [%] | inhibition [12] [%] | inhibition [13] [%] | inhibition [14] [%] | inhibition [15] [%] | inhibition [16] [%] | inhibition [17] [%] | inhibition [20] [%] | further results
Sc1nnc(-c2ccccc2)n1Cc1ccccc1 | 8000 | inactive | < 30 | 1500 | 4 | 720 | 4 |  |  |  |  |  |  |  |  |  |  |  | 
Oc1ccc(CCn2c(-c3cccc(-c4ccccc4)c3)n[nH]c2=S)cc1O | 9200 |  |  | 680 | 2 | 1300 | 16 | 32 | 1700 |  |  |  |  |  |  |  |  |  | Ki [7]: 17400 nM; FIC (Klebsiella pneumoniae [8]): 0.48
O=C1OC(Cn2c(Cc3ccc4ccccc4c3)n[nH]c2=S)c2ccccc21 (stereo unspecified) |  |  | < 30 |  |  |  |  |  |  | < 30 | < 50 | < 50 | 30 | < 50 | < 50 | < 30 | < 30 |  | 
S=c1[nH]nc(-c2ccccc2)n1CCCc1ccccc1 | 14000 | 50% | < 30 | 900 | 2 | 560 | 2 | 64 | 740 |  |  |  |  |  |  |  |  |  | Ki [18]: 30000 nM; FIC (Klebsiella pneumoniae [8]): 0.25; inhibition [19]: < 30%
COc1ccc(O)c(-c2n[nH]c(=S)n2CC2OC(=O)c3ccccc32)c1 (stereo unspecified) |  | inactive | 68 | 900 | 2 | 1200 | 2 | 64 | 3300 |  |  |  | 47 |  |  |  |  |  | 
O=C(O)c1cccc(Cn2c(-c3ccccc3)n[nH]c2=S)c1 |  | inactive | < 30 | 400 | 2 | 1400 | 2 | 32 | 1800 |  |  |  | < 30 |  |  |  |  |  | 
S=c1[nH]nc(Cc2ccc3ccccc3c2)n1-c1ccc(OCc2ccccc2)cc1 |  |  | < 30 |  |  |  |  |  |  | < 30 | < 50 | < 50 | < 30 | < 50 | < 50 | < 30 | < 30 | < 50 | 
S=c1[nH]nc(Cc2ccccc2)n1CCc1ccccc1 |  |  | < 30 |  |  |  |  |  |  | < 30 | < 50 | < 50 | < 30 | < 50 | < 50 | < 30 | < 30 | < 50 | 
S=c1[nH]nc(-c2cc3ccccc3[nH]2)n1-c1ccc(OCc2ccccc2)cc1 |  |  | < 30 |  |  |  |  |  |  | < 30 | < 50 | < 50 | < 30 | < 50 | < 50 | < 30 | < 30 | < 50 | 
C[C@H](CS)C(=O)N1CCC[C@H]1C(=O)O |  |  |  |  |  |  |  |  |  |  |  |  |  |  |  |  |  |  | inhibition [21]: 96%
